Experimental data taken from article PMC4758401 (Diabetes, Obesity & Metabolism, 2015).
Read-outs that look alike come from different tables or passages of the source.

Key:
Format in all cases: in vivo, patients with type 1 diabetes
plasma glucose = tested on: plasma glucose
[1] = Adverse events and hypoglycaemia
Procedure, shortened: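 Four-way crossover in adults with type 1 diabetes, one visit per arm over 4 weeks. Before a 600-kcal breakfast, each arm received subcutaneous regular insulin at 30% below the usual rapid-analogue dose, plus a separate masked injection of test compound (6, 9 or 12 mcg/U insulin) or volume-matched placebo. Symptomatic hypoglycaemia was tracked for 24 h after dosing; adverse events were recorded on- and off-treatment.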

glucagon = settings: for Reduction of AUC0–3 h for glucagon: p < 0.05
Procedure, shortened: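 Same crossover design: test compound at 6, 9 or 12 mcg/U insulin or volume-matched placebo, each injected separately alongside subcutaneous regular insulin (30% reduced dose) just before a standard 600-kcal breakfast. Plasma immunoreactive glucagon was measured by radioimmunoassay in samples taken at −15, −5, 15, 30, 45, 60, 90, 120, 150 and 180 min. Incremental AUC0–3 h from baseline was compared with placebo by a linear mixed-effects model (sequence, period, treatment, random patient), two-sided 0.05.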

[2] = all ratios (6, 9 or 12 mcg/unit insulin)

## CC[C@H](C)[C@H](NC(=O)[C@@H]1CCCN1C(=O)CNC(=O)[C@H](Cc1ccccc1)NC(=O)[C@H](CC(N)=O)NC(=O)[C@H](CC(N)=O)NC(=O)[C@H](CO)NC(=O)[C@H](CO)NC(=O)[C@H](Cc1c[nH]cn1)NC(=O)[C@@H](NC(=O)[C@H](CC(C)C)NC(=O)[C@H](Cc1ccccc1)NC(=O)[C@H](CC(N)=O)NC(=O)[C@H](C)NC(=O)[C@H](CC(C)C)NC(=O)[C@H](CCCNC(=N)N)NC(=O)[C@H](CCC(N)=O)NC(=O)[C@@H](NC(=O)[C@H](C)NC(=O)[C@@H]1CSSC[C@H](NC(=O)[C@@H](N)CCCCN)C(=O)N[C@@H](CC(N)=O)C(=O)N[C@@H]([C@@H](C)O)C(=O)N[C@@H](C)C(=O)N[C@@H]([C@@H](C)O)C(=O)N1)[C@@H](C)O)C(C)C)C(=O)N[C@@H](CC(C)C)C(=O)N1CCC[C@H]1C(=O)N1CCC[C@H]1C(=O)N[C@H](C(=O)N[C@@H](CC(N)=O)C(=O)N[C@H](C(=O)NCC(=O)N[C@@H](CO)C(=O)N[C@@H](CC(N)=O)C(=O)N[C@H](C(=O)N[C@@H](Cc1ccc(O)cc1)C(N)=O)[C@@H](C)O)C(C)C)[C@@H](C)O [pramlintide]
Plasma glucose; 6 mcg/U ratio vs placebo/insulin, p < 0.001
  Reduction of AUC0–3 h for glucose: 60%
Plasma glucose; 6 mcg–placebo, p <0.001
  Glucose incremental AUC0–3 h, LS mean difference: -205.98 mg·h/dL
Plasma glucose; 6–9 mcg, p 0.890
  Glucose incremental AUC0–3 h, LS mean difference: -6.04 mg·h/dL
Plasma glucose; 6–12 mcg, p 0.343
  Glucose incremental AUC0–3 h, LS mean difference: 40.63 mg·h/dL
Plasma glucose; 9 mcg–placebo, p <0.001
  Glucose incremental AUC0–3 h, LS mean difference: -199.93 mg·h/dL
Plasma glucose; 9–12 mcg, p 0.280
  Glucose incremental AUC0–3 h, LS mean difference: 46.67 mg·h/dL
Plasma glucose; 12 mcg–placebo, p <0.001
  Glucose incremental AUC0–3 h, LS mean difference: -246.60 mg·h/dL
Plasma glucose; [2]
  Reduction of 0–3‐h glucose increments: > 50%
[1]; all ratios (6, 9, 12 mcg/U insulin), single meal-time injection
  Tolerability: well tolerated
[1]; during the 24‐h period after pramlintide administration, all ratios
  Symptomatic hypoglycaemia: No symptomatic hypoglycaemia occurred
[1]; one patient, accompanying each pramlintide/insulin ratio, able to complete each test meal
  Nausea: mild nausea
[1]; one patient, after pramlintide 12 mcg/U
  Mild, asymptomatic hypoglycaemia between test meal days: hypoglycaemia 5 and 7 days after receiving pramlintide 12 mcg/U
glucagon; 6 mcg/U ratio vs placebo/insulin
  Reduction of AUC0–3 h for glucagon: 57%
glucagon; 6 mcg–placebo, p 0.041
  Glucagon incremental AUC0–3 h, LS mean difference: -14.23 pg·h/mL
glucagon; 6–9 mcg, p 0.934
  Glucagon incremental AUC0–3 h, LS mean difference: 0.57 pg·h/mL
glucagon; 6–12 mcg, p 0.945
  Glucagon incremental AUC0–3 h, LS mean difference: -0.47 pg·h/mL
glucagon; 9 mcg/U ratio vs placebo/insulin
  Reduction of AUC0–3 h for glucagon: 59%
glucagon; 9 mcg–placebo, p 0.034
  Glucagon incremental AUC0–3 h, LS mean difference: -14.80 pg·h/mL
glucagon; 9–12 mcg, p 0.879
  Glucagon incremental AUC0–3 h, LS mean difference: -1.05 pg·h/mL
glucagon; 12 mcg/U ratio vs placebo/insulin
  Reduction of AUC0–3 h for glucagon: 55%
glucagon; 12 mcg–placebo, p 0.046
  Glucagon incremental AUC0–3 h, LS mean difference: -13.75 pg·h/mL
glucagon; [2]
  Reduction of 0–3‐h glucagon increments: > 50%
